Bioassay records as filed in PubChem.
SR-BI HDL uptake: inhibitors of SR-BI mediated HDL lipid uptake, primary screen, ldlA[mSR-BI] cells, fluorescence, single point; Scavenger receptor class B member 1 (Mus musculus), Q61009; ldlA[mSR-BI] CHO cells, DiI-HDL uptake fluorescence, 3 h; inhibition, % at 12.5 µM; 0.96% of 320,000 active; AID 488896, 2010;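 active = mean replicate inhibition of at least 70% and a set share of replicates each scoring 70 or more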;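 also: 0% = median of neutral control wells and 100% = median of positive control wells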
Target sequence (Q61009 whole entry, looked up): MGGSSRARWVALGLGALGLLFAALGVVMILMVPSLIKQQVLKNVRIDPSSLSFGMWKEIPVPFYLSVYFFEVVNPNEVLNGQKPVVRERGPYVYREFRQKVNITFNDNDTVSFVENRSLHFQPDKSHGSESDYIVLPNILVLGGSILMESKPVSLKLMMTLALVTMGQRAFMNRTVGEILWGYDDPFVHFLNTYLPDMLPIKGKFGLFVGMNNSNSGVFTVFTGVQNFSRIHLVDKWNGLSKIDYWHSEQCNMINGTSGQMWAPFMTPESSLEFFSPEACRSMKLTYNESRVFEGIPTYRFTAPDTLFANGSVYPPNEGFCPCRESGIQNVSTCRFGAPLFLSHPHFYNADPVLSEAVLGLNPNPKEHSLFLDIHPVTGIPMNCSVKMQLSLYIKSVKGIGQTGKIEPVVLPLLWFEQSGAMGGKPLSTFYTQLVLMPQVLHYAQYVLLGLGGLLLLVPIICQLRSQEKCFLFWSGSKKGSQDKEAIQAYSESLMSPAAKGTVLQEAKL
HIV Env fusion: inhibitors of HIV-1 Env-driven cell-cell fusion, primary screen, HeLa-JRFL effector, CEM21 target cells, luciferase. inhibition, % at 12.3 µM. 1.1% of 360,000 active;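 active = mean replicate inhibition score of at least 50 and every replicate individually at or above 50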;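 also: 0% = plate neutral controls and 100% = maraviroc near 300 nM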
PglD inh: C. jejuni PglD acetyltransferase inhibitors, primary screen, biochemical, DTNB colorimetric, single point; 0.098% of 360,000 active; purified PglD enzyme, DTNB colorimetric CoA detection; inhibition, % at 12.5 µM; UDP-N-acetylbacillosamine N-acetyltransferase PglD (Campylobacter jejuni); AID 602405, 2012; in the data active = inhibition above about 16%, passing the limit was not always enough
N-glyco inh: increase of ERlucT glycosylation luciferase signal, primary screen, N-linked glycosylation inhibitor project, D54 ERlucT cells, luminescence, set 2; D54 ERlucT glycosylation luciferase reporter, 24 h; percent of 100 nM tunicamycin response; reporter increase, % at 12.5 µM; 0.23% of 360,000 active; AID 588692, 2011;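 active = mean luciferase reporter signal, scaled so untreated is 0 and the glycosylation-blocking control 100, at or above a set limit in every replicate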;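 also: luciferase carries N-glycosylation sites so blocking glycosylation raises the light; 0% = median of neutral control wells and 100% = median of 100 nM tunicamycin wells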
SR-BI uptake up: activators of SR-BI mediated DiI-HDL uptake, primary screen, ldlA[mSR-BI] CHO cells, DiI fluorescence; 3 h; 100 = double the neutral-control signal; activation, % at 12.5 µM; 0.096% of 320,000 active;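 active = mean replicate activation of at least 60% and every replicate at or above 60%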;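 also: 0% = median plate neutral-control signal and 100% = twice that signal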
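System: CHO ldlA[mSR-BI] cells / Medium: HEPES-buffered (25 mM, pH 7.4) F12 plus 0.5% BSA / Probe or stimulus: labelled HDL, 10 µg/mL / Doses: single compound concentration, delivered by pin transfer / Schedule: 3 h, 37 °C / Measured by: DiI fluorescence, bottom read / Measure: cell-associated DiI fluorescence as measure of HDL uptake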
Rtt109 Vps75: inhibitors of C. albicans Rtt109/Vps75 HAT, primary screen, biochemical, ThioGlo CoA-SH fluorescence, plate reader | Histone acetyltransferase RTT109 (Candida albicans (strain SC5314 / ATCC MYA-2876)), … | purified Rtt109/Vps75, 4 h | inhibition, % at 34.9 µM | 0.16% of 330,000 active;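 active = inhibition of at least 50% in every replicate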
The depositor's hits bear a star; [ ] = remark or other dose. Hits are enriched below; roughly 1.9% of the tested compounds scored in any of these assays.

How did Cc1ccc(-c2nc(Nc3ccc(O)cc3)c3ccccc3n2)cc1 do in these assays?
SR-BI HDL uptake: 107*; HIV Env fusion: 14; PglD inh: 7; N-glyco inh: 3; SR-BI uptake up: -107; Rtt109 Vps75: -3

What do the screens show for `CCOC(=O)N1CCN(C(=O)c2cc3c(=O)n(C)c4ccccc4c3n2C)CC1`?
SR-BI HDL uptake: 16; HIV Env fusion: 66*; PglD inh: -1; N-glyco inh: -2; SR-BI uptake up: -16; Rtt109 Vps75: -13

How did CN1c2ccccc2N(C)C1c1ccc2c(c1)OCO2 do in these assays?
SR-BI HDL uptake: 8; HIV Env fusion: 63*; PglD inh: 1; N-glyco inh: 2; SR-BI uptake up: -8; Rtt109 Vps75: -5

How did CCCNC(=O)N(C)C[C@H]1Oc2cc(-c3ccccc3F)ccc2S(=O)(=O)N([C@H](C)CO)C[C@@H]1C do in these assays?
HIV Env fusion: 13[16.7 µM]; PglD inh: 1

How did CC(C)c1ccc(-c2nc(N3CCCC3)nc3n[nH]c(N)c23)cc1 do in these assays?
SR-BI HDL uptake: 13; HIV Env fusion: 27; PglD inh: 2; SR-BI uptake up: -13; Rtt109 Vps75: -4

How did CCOC(=O)Cc1c(C)nc2c(-c3ccc(OC)cc3)c(C)nn2c1C do in these assays?
SR-BI HDL uptake: 21; HIV Env fusion: 64*; PglD inh: -2; N-glyco inh: -2; SR-BI uptake up: -21; Rtt109 Vps75: 13

What do the screens show for `COc1ccc(CCNC(=O)c2ccc(OC)c(OC)c2)cc1OC`?
SR-BI HDL uptake: 10; HIV Env fusion: -3; PglD inh: 3; N-glyco inh: 0; SR-BI uptake up: -10; Rtt109 Vps75: -3

Results for CO[C@@H]1CN(C)C(=O)c2cc(NS(=O)(=O)c3ccccc3C)ccc2OC[C@@H](C)N(S(=O)(=O)c2ccccc2)C[C@H]1C ?
HIV Env fusion: 17[16.7 µM]; PglD inh: -1

Results for Cc1c(C(=O)Nc2ccncc2)sc2nc(-c3ccc(F)cc3)cn12 ?
SR-BI HDL uptake: 77*; HIV Env fusion: -29; PglD inh: 8; N-glyco inh: -4; SR-BI uptake up: -77; Rtt109 Vps75: 2

Results for CC(C)CCC(O)(c1ccccc1)C(CN1CCOCC1)c1ccccc1 (centres undefined) ?
SR-BI HDL uptake: -23; HIV Env fusion: 35; PglD inh: -3; N-glyco inh: -7; SR-BI uptake up: 23; Rtt109 Vps75: 0

Results for Cc1noc(C)c1S(=O)(=O)Nc1ccc2c(c1)C(=O)N([C@@H](C)CO)C[C@H](C)[C@H](CN(C)S(=O)(=O)c1cccs1)OCCCC[C@@H](C)O2 ?
HIV Env fusion: -6[16.7 µM]; PglD inh: 0

How did Cc1cc(NS(=O)(=O)c2ccc(NC(=O)COc3c(C)cc(Br)cc3C)cc2)no1 do in these assays?
SR-BI HDL uptake: -4; HIV Env fusion: -7; PglD inh: -6; N-glyco inh: 33*; SR-BI uptake up: 4; Rtt109 Vps75: 7

What do the screens show for `COC(=O)c1cccc(NC(=O)/C=C/c2cccc([N+](=O)[O-])c2)c1`?
SR-BI HDL uptake: 73*; N-glyco inh: 3; SR-BI uptake up: -73; Rtt109 Vps75: 0

Results for O=C(Nc1cccc(C(=O)NC2CC2)c1)c1ccccc1 ?
SR-BI HDL uptake: -20; HIV Env fusion: 15; PglD inh: 3; N-glyco inh: 2; SR-BI uptake up: 20; Rtt109 Vps75: -2

How did CCN1/C(=C/c2sc(-c3ccccc3C)c[n+]2C)Sc2ccccc21 do in these assays?
SR-BI HDL uptake: 51; HIV Env fusion: 15; N-glyco inh: 36*; SR-BI uptake up: -51; Rtt109 Vps75: -1

What do the screens show for `CC1(C)N=C(SCC(=O)Nc2ccccc2)C(c2ccc(Cl)cc2)=N1`?
SR-BI HDL uptake: 29; HIV Env fusion: 29; PglD inh: 0; N-glyco inh: -1; SR-BI uptake up: -29; Rtt109 Vps75: 7
